Article PMC9513682 (RSC Advances, 2022)

What was measured:
B-RAF(V600E) = B-RAF(V600E) (Homo sapiens, UniProt P15056, V600E); experiment: B-RAF; assay type: biochemical; details: for IC50: B-RAF (V600E) IC50, n = 3; for selectivity for B-RAFV600E kinase over B-RAF wild-type kinase: ratio of kinase IC50 values
[1] = test system: phosphorylation of downstream ERK1/2 (pT202/Y204) in WM266.4 cells; experiment: Cell-based B-RAFV600E kinase assay; details: for pERK 1/2: WM266.4 cell line, mean ± standard error of two experiments
Outline: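 Phospho-ERK1/2 (pT202/Y204) and total ERK1/2 were measured by a single-step sandwich ELISA (affinity-tagged capture antibody, reporter-conjugated detector antibody). pERK was reported in ng/mL as duplicate determinations. % inhibition was calculated against untreated control cells, as mean ± S.E. of two experiments.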

B-RAF (wild-type) = B-RAF (wild-type) (Homo sapiens, UniProt P15056); experiment: B-RAF; assay type: biochemical
WM266.4 melanoma cells = experiment: MTT cytotoxicity assay, B-RAFV600E-mutated melanoma cells; assay type: cell-based; details: for potency against WM266.4 melanoma cells relative to dabrafenib: WM266.4 cells
Outline: (§1)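 WM266.4 (B-RAFV600E) and Sk-mel-23 (B-RAF wild type) melanoma cells were grown in DMEM with FBS, penicillin and streptomycin at 37 °C under CO₂. […] MTT reagent was added and cells re-incubated; absorbance was read at 590 nm. IC50 was taken from concentration–inhibition curves (n = 3).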

Sk-mel-23 melanoma cells = experiment: MTT cytotoxicity assay, B-RAF wild type melanoma cells; assay type: cell-based; details: Homo sapiens, SK-MEL-23, 48 h, read-out: Sk-mel-23 IC50
Outline: as §1

Sequence of B-RAF(V600E) (P15056 whole entry V600E): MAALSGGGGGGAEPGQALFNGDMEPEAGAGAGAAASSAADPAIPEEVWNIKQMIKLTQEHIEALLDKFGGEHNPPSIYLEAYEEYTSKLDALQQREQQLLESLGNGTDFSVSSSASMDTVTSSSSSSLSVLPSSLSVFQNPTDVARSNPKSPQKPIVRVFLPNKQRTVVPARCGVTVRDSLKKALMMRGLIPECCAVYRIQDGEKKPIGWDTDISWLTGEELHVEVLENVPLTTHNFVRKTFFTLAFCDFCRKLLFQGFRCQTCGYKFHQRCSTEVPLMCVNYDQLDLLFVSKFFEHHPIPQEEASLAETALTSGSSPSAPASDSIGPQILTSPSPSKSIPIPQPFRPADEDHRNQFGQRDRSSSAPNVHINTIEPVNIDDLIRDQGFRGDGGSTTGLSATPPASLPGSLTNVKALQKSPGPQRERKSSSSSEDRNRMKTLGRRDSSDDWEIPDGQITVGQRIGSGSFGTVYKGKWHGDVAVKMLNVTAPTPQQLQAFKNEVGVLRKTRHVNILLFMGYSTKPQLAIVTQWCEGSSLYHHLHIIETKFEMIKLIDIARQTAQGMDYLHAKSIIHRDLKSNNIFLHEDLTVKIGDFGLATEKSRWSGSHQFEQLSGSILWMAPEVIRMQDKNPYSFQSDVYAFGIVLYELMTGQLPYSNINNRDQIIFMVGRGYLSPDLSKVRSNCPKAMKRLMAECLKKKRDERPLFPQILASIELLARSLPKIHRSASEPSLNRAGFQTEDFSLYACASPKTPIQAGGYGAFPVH
Sequence of B-RAF (wild-type) (P15056 whole entry): as the sequence (P15056 whole entry V600E) above, with E600V counted along it

SMILES | IC50 (B-RAF(V600E)) [nM] | selectivity for B-RAFV600E kinase over B-RAF wild-type kinase (B-RAF(V600E)) | IC50 (B-RAF (wild-type)) [nM] | potency against WM266.4 melanoma cells relative to dabrafenib (WM266.4 melanoma cells) | IC50 (Sk-mel-23 melanoma cells) [nM] | further results
Cc1ccc(C(CS(=O)(=O)c2ccccc2)=NNC(N)=S)cc1 [Compound 3, 2-Benzenesulfonyl-1-p-tolyl-ethanone thiosemicarbazone] | 115 ± 6 |  |  |  |  | 
Cc1ccc(C(CS(=O)(=O)c2ccccc2)=NNc2nc(C)c(N=Nc3ccccc3)s2)cc1 [Compound 7a, N-(2-Benzenesulfonyl-1-p-tolyl-ethylidene)-N′-(4-methyl-5-phenylazo-thiazol-2-yl)-hydrazine] | 199 ± 10 |  |  |  |  | 
Cc1ccc(C(CS(=O)(=O)c2ccccc2)=NNc2nc(C)c(N=Nc3cccc(C)c3)s2)cc1 [Compound 7b, N-(2-Benzenesulfonyl-1-p-tolyl-ethylidene)-N′-(4-methyl-5-m-tolylazo-thiazol-2-yl)-hydrazine] | 36.3 ± 1.9 | approximately four | 124 ± 6.6 | three to five | 7870 ± 400 | pERK 1/2 [1]: 1.339 ± 0.035 ng mL^−1
Cc1ccc(N=Nc2sc(NN=C(CS(=O)(=O)c3ccccc3)c3ccc(C)cc3)nc2C)cc1 [Compound 7c, N-(2-Benzenesulfonyl-1-p-tolyl-ethylidene)-N′-(4-methyl-5-p-tolylazo-thiazol-2-yl)-hydrazine] | 108 ± 5.6 |  |  |  |  | 
Cc1ccc(C(CS(=O)(=O)c2ccccc2)=NNc2nc(-c3ccc(OCCCCOc4ccc(-c5csc(NN=C(CS(=O)(=O)c6ccccc6)c6ccc(C)cc6)n5)cc4)cc3)cs2)cc1 [Compound 15, 1,1′-[1,4-Butanediylbis(oxy)]bis[4-(2-{[2-(benzenesulfonyl)-1-(p-tolyl)ethylidene]-hydrazino}thiazol-4-yl)benzene]] | 51.9 ± 2.7 | 5 fold | 251 ± 13.5 |  | 17600 ± 890 | cytotoxic potency toward WM266.4 rather than Sk-mel-23 melanoma cells (WM266.4 melanoma cells; WM266.4 (B-RAFV600E-mutated) versus Sk-mel-23 (B-RAF wild type)): equal potency
NC(=S)NN=C(CS(=O)(=O)c1ccccc1)c1ccc(F)cc1 [Compound 17, 2-Benzenesulfonyl-1-(4-fluorophenyl)-ethanone thiosemicarbazone] | 68.2 ± 3.5 |  | 153 ± 8.2 | 11 fold | 12400 ± 630 | activity toward B-rafV600E as share of the activity of dabrafenib (B-RAF(V600E); relative to dabrafenib): 70%
COc1ccc(-c2csc(NN=C(CS(=O)(=O)c3ccccc3)c3ccc(F)cc3)n2)cc1 [Compound 19, N-[2-Benzenesulfonyl-1-(4-fluorophenyl)-ethylidene]-N′-[4-(4-methoxyphenyl)thiazol-2-yl]-hydrazine] | 116 ± 8 |  |  |  |  | 
CC(C)(C)c1nc(-c2cccc(NS(=O)(=O)c3c(F)cccc3F)c2F)c(-c2ccnc(N)n2)s1 [Dabrafenib, dabrafenib] |  |  |  |  | 9030 ± 460 | pERK 1/2 [1]: 0.769 ± 0.018 ng mL^−1; % inhibition of pERK 1/2 ([1]; WM266.4 cells, compared with the control cancer cells): 71.9%

Now from value to compound, other results behind:

IC50 (B-RAF(V600E)) [nM] | selectivity for B-RAFV600E kinase over B-RAF wild-type kinase (B-RAF(V600E)) | IC50 (B-RAF (wild-type)) [nM] | SMILES | potency against WM266.4 melanoma cells relative to dabrafenib (WM266.4 melanoma cells) | IC50 (Sk-mel-23 melanoma cells) [nM] | further results
84.9 ± 4.4 | approximately four | 361 ± 19.4 | Cc1ccc(C(CS(=O)(=O)c2ccccc2)=NNC2=NC(=O)C(=NNc3ccccc3)S2)cc1 [Compound 11a, 2-[N′-(2-Benzenesulfonyl-1-p-tolyl-ethylidene)-hydrazino]-5-(phenyl-hydrazono)-thiazol-4-one] | three to five | 430 ± 20 | 
185 ± 9.6 |  |  | Cc1ccc(C(CS(=O)(=O)c2ccccc2)=NNC2=NC(=O)C(=NNc3ccc(Cl)cc3)S2)cc1 [Compound 11b, 2-[N′-(2-Benzenesulfonyl-1-p-tolyl-ethylidene)-hydrazino]-5-[(4-chloro-phenyl)-hydrazono]-thiazol-4-one] |  |  | 
95.4 ± 5 |  | 229 ± 12.3 | Cc1ccc(C(CS(=O)(=O)c2ccccc2)=NNC2=NC(=O)C(=NNc3ccc([N+](=O)[O-])cc3)S2)cc1 [Compound 11c, 2-[N′-(2-Benzenesulfonyl-1-p-tolyl-ethylidene)-hydrazino]-5-[(4-nitro-phenyl)-hydrazono]-thiazol-4-one] | 11 fold | 22300 ± 1140 | 
23.1 ± 1.2 | approximately four | 97.9 ± 5.2 | Cc1ccc(C(CS(=O)(=O)c2ccccc2)=NN=C2N=C(c3ccc(Br)cc3)CS2)cc1 [Compound 13a, N-(2-Benzenesulfonyl-1-p-tolyl-ethylidene)-N′-[4-(4-bromo-phenyl)-5H-thiazol-2-ylidene]-hydrazine] | three to five | 50200 ± 2560 | 
206 ± 11 |  |  | Cc1ccc(C(CS(=O)(=O)c2ccccc2)=NN=C2N=C(c3ccc(C)cc3)CS2)cc1 [Compound 13b, N-(2-Benzenesulfonyl-1-p-tolyl-ethylidene)-N′-(4-p-tolyl-5H-thiazol-2-ylidene)-hydrazine] |  |  | 
